The values that follow come from ChEMBL document CHEMBL5661972, “In vitro biological activity of a novel small-molecule inhibitor of polo-like kinase 1” (Mol Cancer Ther, 2007).

The target of series [1] is Platelet-derived growth factor receptor beta (Homo sapiens, UniProt P09619). The series is described as follows: Inhibition of PDGFR1beta (unknown origin).
Series [2] can be described thus: Inhibition of EGFR (unknown origin). Set-up: species or system Homo sapiens.
Series [3] can be described thus: Selectivity ratio of IC50 for cytotoxicity against human HDF cells to IC50 for antiproliferative activity against human HN5 cells. Format: toxicity, cell-based. The settings on record: HDF cells versus HN5 cells.
Series [4] can be described thus: Inhibition of p53-PLK1 in human HeLa cells assessed as inhibition of p53 phosphorylation at Ser15 residue by ELISA analysis. Format: cell-based. The gist of the method: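 HeLa Tet-On cells carrying tet-inducible p53-PLK1 kinase-domain fusion (T210D), induced overnight with 125 ng/mL doxycycline; ten 3-fold dilutions (30–0.00152 μmol/L final, 0.3% DMSO, 5% serum) for 1 h. Lysates captured on anti-p53-coated plates overnight at 4°C; phospho-Ser15 and total p53 detected with HRP secondary/TMB, A450. IC50 from curve fit.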
On the technique in general: An ELISA detects its analyte on a solid surface through an enzyme-linked reagent.

Series [5] concerns NCI-H460. In words: Antiproliferative activity against human NCI-H460 cells assessed as outgrowth of cells at 0.37 micromol/L incubated for 72 hrs. Format: functional, cell-based. The settings on record: dose 0.37 µmol/L. Put shortly:
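HDF seeded at 1,300 and H460 at 600 per well in 96-well plates. After 24 h, exposed to vehicle (0.3% DMSO) or compound at 0.37–30 μmol/L for 72 h. Wells were then washed with PBS and refed with drug-free medium containing gentamicin. Regrowth was followed by methylene blue staining at set time points over 13 days in total.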

Series [6] has as its system NHDF. The series is described as follows: Induction of cell cycle arrest in human HDF cells assessed as accumulation of cells at G2-M phase at 1 micromol/L incubated for 24 hrs by propidium iodide staining based flow cytometry analysis (reference value: 22.6 %). The settings on record: 1 µM, dose 1 µmol/L. Format: toxicity. The gist of the method:
(§1)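 Cells seeded in six-well plates at densities that keep them in log growth (HDF 120,000, 60,000 or 30,000; H460 100,000, 50,000 or 25,000 per well for 24, 48 or 72 h). Treated with 1 or 3 μmol/L. Floating and adherent cells collected, ethanol-fixed, permeabilized with Triton X-100 and stained with propidium iodide. DNA content read by flow cytometry as % singlet cells.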
On the technique in general: Flow cytometry measures light scatter and fluorescence of single cells or particles in a stream.

Series [7] has as its system NHDF. The series is described as follows: Induction of cell cycle arrest in human HDF cells assessed as accumulation of cells at >4N phase at 3 micromol/L incubated for 24 hrs by propidium iodide staining based flow cytometry analysis (reference value: 2.4 %). The settings on record: 3 µM, dose 3 µmol/L. Format: toxicity. The gist of the method:
as §1

In series [8] the test system is NHDF. The series is described as follows: Induction of cell cycle arrest in human HDF cells assessed as accumulation of cells at S phase at 3 micromol/L incubated for 48 hrs by propidium iodide staining based flow cytometry analysis (reference value: 4.7 %). Format: toxicity. The settings on record: 3 µM, dose 3 µmol/L. Put shortly: as §1
Series [9] relates to NHDF. In words: Induction of cell cycle arrest in human HDF cells assessed as accumulation of cells at G2-M phase at 1 micromol/L incubated for 48 hrs by propidium iodide staining based flow cytometry analysis (reference value: 14.3 %). The settings on record: 1 µM, dose 1 µmol/L. Format: toxicity. The gist of the method: as §1
The subject of series [10] is NHDF. The series is described as follows: Induction of cell cycle arrest in human HDF cells assessed as accumulation of cells at >4N phase at 1 micromol/L incubated for 48 hrs by propidium iodide staining based flow cytometry analysis (reference value: 3.0 %). Format: toxicity. The note with it: 1 µM, dose 1 µmol/L. The gist of the method:
as §1

Series [11] has as its system NHDF. In words: Induction of cell cycle arrest in human HDF cells assessed as accumulation of cells at G1 phase at 1 micromol/L incubated for 72 hrs by propidium iodide staining based flow cytometry analysis (reference value: 85.6 %). Format: toxicity. The settings on record: 1 µM, dose 1 µmol/L. The gist of the method: as §1
For series [12], the system named is NHDF. The series is described as follows: Induction of cell cycle arrest in human HDF cells assessed as accumulation of cells at S phase at 3 micromol/L incubated for 72 hrs by propidium iodide staining based flow cytometry analysis (reference value: 3.6 %). Format: toxicity. The settings on record: 3 µM, dose 3 µmol/L. Put shortly:
as §1

Series [13] concerns NHDF. The series is described as follows: Induction of cell cycle arrest in human HDF cells assessed as accumulation of cells at Sub-2N phase at 1 micromol/L incubated for 72 hrs by propidium iodide staining based flow cytometry analysis (reference value: 0.7 %). Format: toxicity. The settings on record: 1 µM, dose 1 µmol/L. The gist of the method:
as §1

For series [14], the system named is NHDF. The series is described as follows: Induction of cell cycle arrest in human HDF cells assessed as accumulation of cells at >4N phase at 1 micromol/L incubated for 72 hrs by propidium iodide staining based flow cytometry analysis (reference value: 1.4 %). Format: toxicity. The note with it: 1 µM, dose 1 µmol/L. The gist of the method: as §1
The test system of series [15] is NHDF. The series is described as follows: Induction of cell cycle arrest in human HDF cells assessed as accumulation of cells at >4N phase at 3 micromol/L incubated for 72 hrs by propidium iodide staining based flow cytometry analysis (reference value: 1.4 %). Format: toxicity. The settings on record: 3 µM, dose 3 µmol/L. The gist of the method:
as §1

Series [16] has as its system NCI-H460. In words: Induction of cell cycle arrest in human NCI-H460 cells assessed as accumulation of cells at G2-M phase at 1 micromol/L incubated for 24 hrs by propidium iodide staining based flow cytometry analysis (reference value: 19.8 %). Format: functional. The note with it: dose 1 µmol/L, at 1 µM.
Series [17] deals with NCI-H460. The series is described as follows: Induction of cell cycle arrest in human NCI-H460 cells assessed as accumulation of cells at S phase at 3 micromol/L incubated for 48 hrs by propidium iodide staining based flow cytometry analysis (reference value: 18.5 %). Format: functional. The settings on record: dose 3 µmol/L, at 3 µM.
Series [18] relates to NCI-H460. In words: Induction of cell cycle arrest in human NCI-H460 cells assessed as accumulation of cells at G2-M phase at 3 micromol/L incubated for 48 hrs by propidium iodide staining based flow cytometry analysis (reference value: 22.5 %). Format: functional. The settings on record: dose 3 µmol/L, at 3 µM.
The subject of series [19] is NCI-H460. The series is described as follows: Induction of cell cycle arrest in human NCI-H460 cells assessed as accumulation of cells at Sub-2N phase at 1 micromol/L incubated for 72 hrs by propidium iodide staining based flow cytometry analysis (reference value: 2.1 %). The settings on record: dose 1 µmol/L, at 1 µM. Format: functional.

pIC50: −log10 of the molar value. Active and inactive are the calls of the source. The rule behind the calls is not given here.

Sequence of Platelet-derived growth factor receptor beta (P09619 whole entry): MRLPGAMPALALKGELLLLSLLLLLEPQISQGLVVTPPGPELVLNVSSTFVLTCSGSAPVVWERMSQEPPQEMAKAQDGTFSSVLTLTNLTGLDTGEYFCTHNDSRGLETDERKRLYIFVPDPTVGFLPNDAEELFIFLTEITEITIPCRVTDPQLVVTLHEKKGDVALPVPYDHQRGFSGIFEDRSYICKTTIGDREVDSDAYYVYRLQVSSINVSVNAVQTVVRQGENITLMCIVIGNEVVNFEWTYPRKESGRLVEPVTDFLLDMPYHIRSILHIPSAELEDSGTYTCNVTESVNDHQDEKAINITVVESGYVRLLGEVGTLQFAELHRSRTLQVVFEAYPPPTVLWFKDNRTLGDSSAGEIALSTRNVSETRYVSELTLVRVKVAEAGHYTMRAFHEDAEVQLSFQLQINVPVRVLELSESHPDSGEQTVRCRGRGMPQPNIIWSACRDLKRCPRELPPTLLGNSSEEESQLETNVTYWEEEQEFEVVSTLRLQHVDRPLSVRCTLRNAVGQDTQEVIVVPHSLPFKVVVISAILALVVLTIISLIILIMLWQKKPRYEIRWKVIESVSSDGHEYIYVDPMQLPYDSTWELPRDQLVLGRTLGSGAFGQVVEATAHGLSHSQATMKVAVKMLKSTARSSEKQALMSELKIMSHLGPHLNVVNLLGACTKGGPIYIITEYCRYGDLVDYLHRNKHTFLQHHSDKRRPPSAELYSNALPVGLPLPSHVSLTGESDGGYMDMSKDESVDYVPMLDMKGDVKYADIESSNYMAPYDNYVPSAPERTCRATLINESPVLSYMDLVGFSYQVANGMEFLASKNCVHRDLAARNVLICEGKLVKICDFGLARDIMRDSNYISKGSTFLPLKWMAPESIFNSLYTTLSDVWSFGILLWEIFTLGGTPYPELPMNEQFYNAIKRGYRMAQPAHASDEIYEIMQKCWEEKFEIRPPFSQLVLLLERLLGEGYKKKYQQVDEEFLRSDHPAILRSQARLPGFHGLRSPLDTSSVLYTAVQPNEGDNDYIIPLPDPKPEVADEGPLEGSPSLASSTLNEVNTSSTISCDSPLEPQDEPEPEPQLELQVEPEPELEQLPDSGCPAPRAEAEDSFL

By pIC50 is commonly meant the negative decadic logarithm of the IC50, by convention in mol/L. On to `COc1cc2ncn(-c3cc(OCc4ccccc4C(F)(F)F)c(C(N)=O)s3)c2cc1OC` [GW843682X], for which the figures for the pIC50 in [1], in series [2] and in series [4] were 6.80, less than 5.00 and 6.85, respectively. The selectivity ratio in [3] was 9. In addition, in the series with NCI-H460 [5], the outcome was Active. Also, the Activity with NHDF [6] worked out at 27.6%; in the series with NHDF [7] it was 6%; with NHDF [8], 5.9%; with NHDF [9], 27%; in the series on NHDF [10], 6.4%; with NHDF [11] it was 66.2%. The Activity in the series with NHDF [12] is reported as 8%; in the series with NHDF [13], 1.3%; in the series with NHDF [14], 3.5%; in the series with NHDF [15], 19.1%; in the series on NCI-H460 [16], 33%; with NCI-H460 [17], 8%. Moreover, the Activity is on record as 14.4% in the series on NCI-H460 [18] and 16% with NCI-H460 [19].
